In ChEMBL document CHEMBL1151181, “New sesterterpenes from the Antarctic sponge Suberites sp” (2004) one finds zone of inhibition and CC50 data, which are given here for three compounds.

Common to all, as to format: functional
The subject of one assay is Streptococcus. The assay is described as follows: Antimicrobial activity against Streptococcus at 25 ug by paper-disk method. Particulars: read-out: IZ. A digest of the protocol: (§1)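 Paper-disk diffusion assay with 25 µg of compound per disk; activity read as diameter of the growth-inhibition zone in mm. The Streptococcus strain is given only as Streptococcus sp.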
The test system of the next assay is Staphylococcus aureus. The assay can be described thus: Antimicrobial activity against Staphylococcus aureus at 25 ug by paper-disk method. Particulars: read-out: IZ. A digest of the protocol:
as §1

For the next assay, the system named is Candida albicans. The assay is described as follows: Antimicrobial activity against Candida albicans at 25 ug by paper-disk method. The note with it: read-out: IZ. A digest of the protocol:
as §1

A further assay has as its system Escherichia coli. The assay can be described thus: Antimicrobial activity against Escherichia coli at 25 ug by paper-disk method. The note with it: read-out: IZ. A digest of the protocol:
as §1

Another assay deals with Bacillus subtilis. The assay can be described thus: Antimicrobial activity against Bacillus subtilis at 25 ug by paper-disk method. Particulars: read-out: IZ. A digest of the protocol:
as §1

The test system of a further assay is K562. The assay can be described thus: Cytotoxicity against human K562 cells by MTT method. Particulars: read-out: LC50 (the source's name). A digest of the protocol: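 Human leukemia K562 cell line, MTT read-out; value expressed as LC50 in µg/mL.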

For the compound `CC(=O)O[C@@H]1C=C(C)C(=O)C[C@H]1[C@@]1(O)CC[C@@H]2[C@@](C)(C[C@@H](OC(C)=O)[C@H]3C(C)(C)CCC[C@]23C)C1`, the zone of inhibition at 25 µg/disc in the assay with Streptococcus, in the assay on Staphylococcus aureus, with Candida albicans, in the assay on Escherichia coli and in the assay with Bacillus subtilis was less than 3 mm throughout.

As for `CC(=O)O[C@@H]1C[C@@]2(C)CC(c3ccc(C)c(O)c3)=CC[C@H]2[C@@]2(C)CCCC(C)(C)[C@H]12` [SUBERIPHENOL], the zone of inhibition at 25 µg/disc with Streptococcus, with Staphylococcus aureus, in the assay with Candida albicans, in the assay with Escherichia coli and with Bacillus subtilis was less than 3 mm throughout. The CC50 with K562 is greater than 100 µg/mL.

As to `CC(=O)O[C@@H]1C[C@@]2(C)CC([C@@H]3CC(=O)C(C)=C[C@H]3O)=CC[C@H]2[C@@]2(C)CCCC(C)(C)[C@H]12` [SUBERITENONE C], the zone of inhibition at 25 µg/disc in the assay on Streptococcus, in the assay with Staphylococcus aureus, in the assay with Candida albicans, in the assay on Escherichia coli and in the assay on Bacillus subtilis was less than 3 mm in each case. In addition, in the assay on K562, the CC50 is greater than 100 µg/mL.
